Laboratory results: ChEMBL document CHEMBL1126697, “Bis(heteroaryl)piperazine (BHAP) reverse transcriptase inhibitors: structure-activity relationships of novel substituted indole analogues and the identification of 1-[(5-methanesulfonamido-1H-indol-2-yl)-carbonyl]-4-[3- [(1-methylethyl)amino]-pyridinyl]piperazine monomethanesulfonate (U-90152S), a …” (J Med Chem, 1993)
Where a name gives a salt, the structure may show the parent alone.

Tests used:
[1] = test system: Human immunodeficiency virus 1; test: Inhibition of HIV-1 D34 replication in human peripheral blood mononuclear cells.; format: functional; settings: read-out: ED50 (the source's name)
Summary of the method: (§1)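 PBMC (1×10^6 cells) infected with inoculum containing 1 ng p24 of HIV-1 D34 isolate. Supernatant p24 measured 4 days after infection. Four drug concentrations, 10-fold dilution series. ED50 given as a range when it fell between dilutions. Viability by mitogen-stimulated cell proliferation. Mesylate salts used in this assay.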

MT2 = test: Cytotoxic concentration against MT-2 cells; format: functional; settings: Homo sapiens
Summary of the method: (§2)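 HIV-1 IIIb infected MT-2 cells at multiplicity of infection 0.001. Syncytium formation scored 4 days post-infection, at peak viral cytopathic effect. Three drug concentrations, 10-fold dilution series. ED50 given as a range when it fell between dilutions. Viability by trypan blue exclusion.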

[2] = Cytotoxic concentration against PBMC cells; format: functional; settings: Homo sapiens; summary of the method: as §1
[3] = target: Human immunodeficiency virus type 1 reverse transcriptase (Human immunodeficiency virus 1) (UniProt Q72547); test: In vitro inhibition of HIV-1 reverse transcriptase at 100 uM
[4] = target: Human immunodeficiency virus type 1 reverse transcriptase (Human immunodeficiency virus 1, UniProt Q72547); test: In vitro inhibition of HIV-1 reverse transcriptase
[5] = test system: Human immunodeficiency virus 1; test: Inhibition of HIV-1 IIIB replication in MT2 (human lymphocyte) cells.; format: functional; settings: Human immunodeficiency virus 1, MT2; read-out: ED50 (the source's name); summary of the method: as §2
[6] = test system: Human immunodeficiency virus 1; test: Inhibition of HIV-1 replication in human lymphocytes [peripheral blood mononuclear cells (PBMC)/D34 was determined as effective dose; format: functional; settings: read-out: ED50 (the source's name); summary of the method: as §1

Compound	EC50 [1] [nM]	CC50 (MT2) [nM]	CC50 [2] [nM]	inhibition [3] [%]	IC50 [4] [nM]	EC50 [5] [nM]	EC50 [6] [nM]
Cc1ccc2[nH]c(C(=O)N3CCN(c4ncccc4NC(C)C)CC3)cc2c1	10	> 10000	> 10000	68	34000	260	–
CC(C)Nc1cccnc1N1CCN(C(=O)c2cc3cc(NS(C)(=O)=O)ccc3[nH]2)CC1 [DELAVIRDINE]	0.1	> 30000	> 10000	–	–	10	–
CC(=O)Nc1ccc2[nH]c(C(=O)N3CCN(c4ncccc4NC(C)C)CC3)cc2c1	10	> 10000	> 10000	94	1800	> 10000	–
CC(C)Nc1cccnc1N1CCN(C(=O)c2cc3cc(O)ccc3[nH]2)CC1	1	> 10000	> 10000	98	1300	< 260	–
Cc1cn([C@H]2C[C@H](N=[N+]=[N-])[C@@H](CO)O2)c(=O)[nH]c1=O [ZIDOVUDINE]	1	> 10000	> 10000	–	–	70	–
CCNc1cccnc1N1CCN(C(=O)c2cc3cc(O)ccc3[nH]2)CC1	–	> 10000	> 10000	89	2000	270	10
CC(C)Nc1cccnc1N1CCN(C(=O)c2cc3ccc(C=O)cc3[nH]2)CC1	0.1	> 10000	> 10000	94	1400	< 260	–
CC(C)Nc1cccnc1N1CCN(C(=O)c2cc3ccc(F)cc3[nH]2)CC1	1	> 10000	> 10000	96	4400	260	–
COc1ccc2cc(C(=O)N3CCN(c4ncccc4NC(C)C)CC3)[nH]c2c1	10	> 10000	> 10000	97	1300	< 250	–
COC(=O)Nc1ccc2[nH]c(C(=O)N3CCN(c4ncccc4NC(C)C)CC3)cc2c1	0.1	> 10000	> 10000	96	2500	–	–
CC(C)Nc1cccnc1N1CCN(C(=O)c2cc3cc(NC(=O)C(F)(F)F)ccc3[nH]2)CC1	1	> 10000	> 10000	85	27000	210	–
CCc1cc(NCc2nc3c(Cl)ccc(Cl)c3o2)c(O)nc1C [L-697661]	< 0.1	> 10000	> 10000	98	2700	< 300	–
CC(C)Nc1cccnc1N1CCN(C(=O)c2cc3ccc(O)cc3[nH]2)CC1	–	> 10000	> 10000	97	1200	–	–
CC(C)Nc1cccnc1N1CCN(C(=O)c2cc3ccc(CO)cc3[nH]2)CC1	1	> 10000	> 10000	98	760	< 250	–
CC(C)Nc1cccnc1N1CCN(C(=O)c2cc3ccc(OCc4ccccc4)cc3[nH]2)CC1	100	> 10000	> 10000	65	37000	–	–
CC(C)Nc1cccnc1N1CCN(C(=O)c2cc3cc(OCc4ccccc4)ccc3[nH]2)CC1	10	> 10000	> 10000	74	4300	< 210	–
CC(C)Nc1cccnc1N1CCN(C(=O)c2cc3cc(OS(C)(=O)=O)ccc3[nH]2)CC1	–	> 10000	> 10000	97	5500	–	–
Cc1ccnc2c1NC(=O)c1cccnc1N2C1CC1 [NEVIRAPINE]	10	> 10000	> 10000	93	–	–	–
CC(C)Nc1cccnc1N1CCN(C(=O)c2cc3cc(N)ccc3[nH]2)CC1	10	> 10000	> 10000	94	1000	–	–
CCNc1cccnc1N1CCN(C(=O)c2cc3cc(OC)ccc3[nH]2)CC1 [ATEVIRDINE MESYLATE]	1	> 10000	> 10000	92	–	< 200	–
CCNc1cccnc1N1CCN(C(=O)c2cc3ccccc3[nH]2)CC1	10	> 10000	> 10000	96	4000	300	–
CC(C)Nc1cccnc1N1CCN(C(=O)c2cc3cc(N(C)S(C)(=O)=O)ccc3[nH]2)CC1	1	> 10000	> 10000	95	5600	–	–
CC(C)Nc1cccnc1N1CCN(C(=O)c2cc3ccccc3[nH]2)CC1	1	> 10000	> 10000	96	1200	300	–
CC(C)Nc1cccnc1N1CCN(C(=O)c2cc3ccc(NS(C)(=O)=O)cc3[nH]2)CC1	0.1	> 10000	> 10000	98	500	< 20	–
CC(C)Nc1cccnc1N1CCN(C(=O)c2cc3cc(NS(=O)(=O)C(F)(F)F)ccc3[nH]2)CC1	100	> 10000	> 10000	94	8300	200	–
CC(C)Nc1cccnc1N1CCN(C(=O)c2cc3ccc(C#N)cc3[nH]2)CC1	–	> 10000	> 10000	74	3900	–	–
CC(C)Nc1cccnc1N1CCN(C(=O)c2cc3ccc(OS(C)(=O)=O)cc3[nH]2)CC1	–	> 10000	> 10000	97	2200	–	–
